{"source": "paper PMC5198968", "about": "(Cancer Science, 2016)", "type_in_all_cases": "in vivo, human", "key": {"[1]": {"test_system": "Japanese patients with advanced hepatocellular carcinoma", "experiment": "Phase I dose escalation: dose-limiting toxicities and maximum tolerated dose", "summary_of_the_method": "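Doses started at 150 mg b.i.d. (group I) or 100 mg b.i.d. (group II) and escalated to 200 mg, with 3–9 patients per level. DLTs were drug-related AEs in cycle 1: grade 4 neutropenia lasting ≥8 days, febrile neutropenia or thrombocytopenia, most non-hematological grade ≥3 events, or defined liver-enzyme or bilirubin rises. Escalation required DLT incidence <33.3% (0/3, 1/6, 2/9). Twelve patients were added at the MTD.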"}, "[2]": {"test_system": "Japanese patients with advanced hepatocellular carcinoma", "experiment": "Efficacy: tumor response"}, "[3]": {"experiment": "Pharmacokinetics in plasma and urine", "details": "for half-life: human, plasma, oral, t ½,ss, gMean (gCV%)", "summary_of_the_method": "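Oral dosing twice daily, at 100, 150 or 200 mg depending on group. Blood was drawn predose and 1, 2, 3, 4, 6, 8, 10 and 24 h postdose on cycle 1 day 15, plus predose and 2 h postdose on cycle 2 days 1 and 15. Urine was collected over 24 h on cycle 1 day 15 and stored at −20°C or below. Analysis was by LC-MS/MS, with non-compartmental parameters, in treated patients with an evaluable PK end-point.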"}, "[4]": {"details": "200 mg b.i.d., expansion cohort"}, "[5]": {"details": "dose-normalized AUC at steady state"}}, "note": "“Also recorded” adds a separate entry of the source."}
{"smiles": "COC(=O)c1ccc2c(c1)NC(=O)/C2=C(\\Nc1ccc(N(C)C(=O)CN2CCN(C)CC2)cc1)c1ccccc1", "note": "[nintedanib]", "values": [{"measurement": "DLT of grade 3 diarrhea", "setting": "[1]; [4]", "result": "one patient in group I"}, {"measurement": "DLT of grade 3 drug-induced liver injury", "setting": "[1]; [4]", "result": "one patient in each group"}, {"measurement": "Patients who experienced a DLT", "setting": "[1]; 200 mg b.i.d., including expansion cohort, of 19 patients", "result": "three"}, {"measurement": "Maximum tolerated dose (MTD)", "setting": "[1]; both groups (mild and moderate liver impairment), oral, 28-day cycles", "result": 200, "unit": "mg b.i.d."}, {"measurement": "DLT during the MTD period (cycle 1)", "setting": "[1]; group I (150, 200 mg b.i.d.) and group II (100, 150, 200 mg b.i.d.), dose escalation", "result": "No dose‐limiting toxicities were reported; also recorded: No patient experienced a DLT"}, {"measurement": "Objective tumor response (RECIST 1.0, investigator assessment)", "setting": "[2]; both groups", "result": "no complete or partial responses"}, {"measurement": "Stable disease", "setting": "[2]; group I (12 patients; 10 treated at the MTD)", "result": 75.0, "unit": "%"}, {"measurement": "Patients with response by AFP (decline from baseline of >20% in AFP levels)", "setting": "[2]; group I, nine patients (56.3%) evaluable", "result": "three"}, {"measurement": "Patients who had progressed at the time of analysis", "setting": "[2]; group I, of 16 patients", "result": 15, "unit": "patients"}, {"measurement": "Median time to progression (TTP)", "setting": "[2]; group I, overall, 95% CI 1.05–5.52", "result": 2.8, "unit": "months"}, {"measurement": "Median time to progression (TTP)", "setting": "[2]; group I, prior sorafenib treatment, 95% CI 1.05–5.68", "result": 2.8, "unit": "months"}, {"measurement": "Median time to progression (TTP)", "setting": "[2]; group I, treated at the MTD of 200 mg b.i.d., 95% CI 1.05–5.52", "result": 2.8, "unit": "months"}, {"measurement": "Patients who had progressed at the time of analysis", "setting": "[2]; group II, all patients", "result": 14, "unit": "patients"}, {"measurement": "Patients with response by AFP", "setting": "[2]; group II, nine patients (64.3%) evaluable", "result": "three"}, {"measurement": "Median time to progression (TTP)", "setting": "[2]; group II, overall, 95% CI 0.95–6.70", "result": 3.2, "unit": "months"}, {"measurement": "Median time to progression (TTP)", "setting": "[2]; group II, prior sorafenib treatment, 95% CI 0.95–6.70", "result": 2.8, "unit": "months"}, {"measurement": "Median time to progression (TTP)", "setting": "[2]; group II, treated at the MTD of 200 mg b.i.d., 95% CI 0.95–5.62", "result": 2.8, "unit": "months"}, {"measurement": "Computed tomography finding in metastatic lymph node lesions", "setting": "[2]; one patient of group I, after 1 month of nintedanib treatment", "result": "tumor necrosis"}, {"measurement": "Stable disease", "setting": "[2]; patients in each group", "result": "> 75", "unit": "%"}, {"measurement": "Time at which plasma concentrations reached their maximum", "setting": "[3]; after multiple oral dose administration at steady state", "result": "3 to 4", "unit": "h"}, {"measurement": "Correlation between nintedanib exposure (AUCτ,ss,norm) and AST or ALT levels", "setting": "[3]; days 1–22 of cycle 1", "result": "no clear correlation"}, {"measurement": "Increase in AUCτ,ss,norm, Child–Pugh score 7 versus score 5 or 6", "setting": "[3]; [5]", "result": 37, "unit": "%"}, {"measurement": "Increase in AUCτ,ss,norm, group II versus group I", "setting": "[3]; [5]", "result": 26, "unit": "%"}, {"measurement": "half-life", "setting": "[3]; 100 mg, Group II (moderate liver impairment), 100 mg b.i.d., n = 2, steady state", "result": 41.6, "unit": "h"}, {"measurement": "half-life", "setting": "[3]; 150 mg, Group I (mild liver impairment), 150 mg b.i.d., n = 3, steady state", "result": 23.6, "unit": "h"}, {"measurement": "half-life", "setting": "[3]; 150 mg, Group II (moderate liver impairment), 150 mg b.i.d., n = 3, steady state", "result": 14.6, "unit": "h"}, {"measurement": "half-life", "setting": "[3]; 200 mg, Group I (mild liver impairment), 200 mg b.i.d., n = 9, steady state", "result": 16.6, "unit": "h"}, {"measurement": "half-life", "setting": "[3]; 200 mg, Group II (moderate liver impairment), 200 mg b.i.d. (n = 7), steady state", "result": 17.7, "unit": "h"}, {"measurement": "Administered dose recovered in the urine", "setting": "[3]; over 24 hours after dosing at steady state", "result": "0.49–0.66%"}, {"measurement": "AUCτ,ss of individual patients with high exposure", "setting": "[3]; two patients in group I, 200 mg b.i.d. cohort", "result": 5700, "unit": "ng·h/mL"}]}
